From ChEMBL document CHEMBL2321699, “Discovery of O-Alkylamino Tethered Niclosamide Derivatives as Potent and Orally Bioavailable Anticancer Agents” (ACS Med Chem Lett, 2013)
Values after ≈ are worked out from the molar mass of the structure shown. Active and inactive are the calls of the source. No cut-off for these calls is given here.

Key:
MCF7 = experiment: Cytotoxicity against human ER positive MCF7 cells after 72 hrs by MTS assay; assay type: functional, cell-based; settings: MCF7, 72 h
Method in brief: (§1)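 Cell proliferation of MCF-7, MDA-MB-231, AsPC1 and Panc-1 measured by MTS assay; IC50 in μM.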

MDA-MB-231 [1] = experiment: Cytotoxicity against human ER negative MDA-MB-231 cells after 72 hrs by MTS assay; assay type: functional, cell-based; settings: MDA-MB-231, 72 h; method in brief: as §1
PANC-1 = experiment: Cytotoxicity against human PANC1 cells after 72 hrs by MTS assay; assay type: functional, cell-based; settings: PANC-1, 72 h; method in brief: as §1
ASPC1 = experiment: Cytotoxicity against human AsPC1 cells after 72 hrs by MTS assay; assay type: functional, cell-based; settings: ASPC1, 72 h; method in brief: as §1
MDA-MB-231 [2] = experiment: Antitumor activity against human ER negative MDA-MB-231 cells xenografted in nude mouse assessed as inhibition of tumor growth at 75 mg/kg, po qd for 5 days; assay type: functional, organism-based; design: dose 75 mg/kg
Method in brief: (§2)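 MDA-MB-231 xenografts in mice; tumor growth followed after intraperitoneal or oral dosing, doses as listed per line.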

MDA-MB-231 [3] = experiment: Antitumor activity against human ER negative MDA-MB-231 cells xenografted in nude mouse assessed as inhibition of tumor growth at 12.5 mg/kg, ip qd for 5 days; assay type: functional, organism-based; design: dose 12.5 mg/kg; method in brief: as §2
MDA-MB-231 [4] = experiment: Induction of apoptosis in human ER negative MDA-MB-231 cells assessed as cleavage of caspase-3 after 48 hrs; assay type: functional, cell-based
MDA-MB-231 [5] = experiment: Antiproliferative activity against human ER negative MDA-MB-231 cells at 10 to 20 uM after 24 hrs by MTT assay; assay type: functional, cell-based
Method in brief: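 MDA-MB-231 cells exposed 24 h; proliferation read by MTT assay.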

[6] = target: Signal transducer and activator of transcription 3 (Homo sapiens) (UniProt P40763); experiment: Inhibition of STAT3 promoter activity in human ER negative MDA-MB-231 cells after 24 hrs by dual luciferase reporter assay; assay type: cell-based
Method in brief: (§3)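 MDA-MB-231 cells pretreated 24 h at various concentrations, then transiently transfected with pSTAT3-Luc vector; STAT3 promoter activity by dual luciferase reporter assay, expressed relative to control.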

[7] = target: Signal transducer and activator of transcription 3 (Homo sapiens) (UniProt P40763); experiment: Inhibition of STAT3 promoter activity in human ER negative MDA-MB-231 cells at 20 uM after 24 hrs by dual luciferase reporter assay; assay type: cell-based; method in brief: as §3
[8] = target: Signal transducer and activator of transcription 3 (Homo sapiens) (UniProt P40763); experiment: Inhibition of STAT3 promoter activity in human ER negative MDA-MB-231 cells at 10 uM after 24 hrs by dual luciferase reporter assay; assay type: cell-based; method in brief: as §3
[9] = Solubility of the compound in water; assay type: physicochemical
[10] = target: Signal transducer and activator of transcription 3 (Homo sapiens) (UniProt P40763); experiment: Inhibition of STAT3 in human ER negative MDA-MB-231 cells assessed as reduction of total STAT3 level at 1 to 10 uM after 24 hrs by Western blot analysis; assay type: cell-based
Method in brief: (§4)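 MDA-MB-231 cells treated with a series of doses for 24 h; total STAT3 and Tyr-705-phosphorylated STAT3 detected by Western blot.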

MDA-MB-231 [11] = experiment: Induction of morphological changes in human ER negative MDA-MB-231 cells at 1 to 10 uM after 48 hrs by light microscopic analysis; assay type: functional, cell-based
Method in brief: (§5)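 MDA-MB-231 cells treated 48 h at 1, 5 and 10 μM; cell morphology, growth and apoptotic features examined under light microscopy.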

MDA-MB-231 [12] = experiment: Induction of apoptosis in human ER negative MDA-MB-231 cells at 1 to 10 uM after 48 hrs by light microscopic analysis; assay type: functional, cell-based; method in brief: as §5
MDA-MB-231 [13] = experiment: Antiproliferative activity against human ER negative MDA-MB-231 cells at 1 to 10 uM after 48 hrs by light microscopic analysis; assay type: functional, cell-based; method in brief: as §5
[14] = target: Signal transducer and activator of transcription 3 (Homo sapiens) (UniProt P40763); experiment: Inhibition of STAT3 in human ER negative MDA-MB-231 cells assessed as reduction of phosphorylated STAT3 at Tyr-705 level at 1 to 10 uM after 24 hrs by Western blot analysis; assay type: cell-based; method in brief: as §4
MDA-MB-231 [15] = experiment: Antitumor activity against human ER negative MDA-MB-231 cells xenografted in nude mouse assessed as inhibition of tumor growth at 25 mg/kg, po qd for 5 days; assay type: functional, organism-based; design: dose 25 mg/kg; method in brief: as §2
MDA-MB-231 [16] = experiment: Antitumor activity against human ER negative MDA-MB-231 cells xenografted in nude mouse assessed as inhibition of tumor growth at 7.5 mg/kg, ip qd for 5 days; assay type: functional, organism-based; design: dose 7.5 mg/kg; method in brief: as §2
MDA-MB-231 [17] = experiment: Induction of apoptosis in human ER negative MDA-MB-231 cells using annexin-V staining at 1 to 10 uM after 48 hrs by flow cytometry; assay type: functional, cell-based
Method in brief: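 Apoptosis in MDA-MB-231 cells measured by annexin V staining with flow cytometry across a dose range.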

MDA-MB-231 [18] = experiment: Induction of apoptosis in human ER negative MDA-MB-231 cells assessed as down regulation of cycline D1 at 1 to 10 uM after 48 hrs; assay type: functional, cell-based
MDA-MB-231 [19] = experiment: Induction of apoptosis in human ER negative MDA-MB-231 cells assessed as cleavage of caspase-3 at 1 to 10 uM after 48 hrs; assay type: functional, cell-based

Signal transducer and activator of transcription 3 (Homo sapiens), sequence (P40763 whole entry): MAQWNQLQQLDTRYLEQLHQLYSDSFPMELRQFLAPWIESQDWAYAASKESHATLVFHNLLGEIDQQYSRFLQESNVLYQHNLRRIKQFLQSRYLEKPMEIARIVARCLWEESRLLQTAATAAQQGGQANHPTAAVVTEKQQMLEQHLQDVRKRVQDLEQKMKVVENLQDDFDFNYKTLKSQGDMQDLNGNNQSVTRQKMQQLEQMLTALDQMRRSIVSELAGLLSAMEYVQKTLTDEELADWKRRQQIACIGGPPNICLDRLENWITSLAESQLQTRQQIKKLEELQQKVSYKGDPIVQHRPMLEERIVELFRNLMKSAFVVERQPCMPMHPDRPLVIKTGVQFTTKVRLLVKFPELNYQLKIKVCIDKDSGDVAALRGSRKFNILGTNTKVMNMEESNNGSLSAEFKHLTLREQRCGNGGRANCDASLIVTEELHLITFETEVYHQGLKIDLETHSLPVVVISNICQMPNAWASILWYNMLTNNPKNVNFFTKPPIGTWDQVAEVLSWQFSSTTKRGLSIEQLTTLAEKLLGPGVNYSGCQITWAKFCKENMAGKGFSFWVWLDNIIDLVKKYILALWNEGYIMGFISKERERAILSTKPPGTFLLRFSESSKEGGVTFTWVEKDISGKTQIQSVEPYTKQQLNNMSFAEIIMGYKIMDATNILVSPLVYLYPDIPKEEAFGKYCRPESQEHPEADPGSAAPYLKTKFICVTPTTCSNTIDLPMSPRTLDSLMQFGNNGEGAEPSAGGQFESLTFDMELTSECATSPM

## CC(=O)Nc1ccc(NC(=O)c2cc(Cl)ccc2OC2CCNCC2)c(Cl)c1
MCF7
  IC50: > 10 µM
MDA-MB-231 [1]
  IC50: 5.87 µM

## O=C(Nc1ccc([N+](=O)[O-])cc1Cl)c1cc(Cl)ccc1OCCN1CCOCC1
PANC-1
  IC50: > 10 µM
ASPC1
  IC50: 72.2 µM
MCF7
  IC50: 9.87 µM
MDA-MB-231 [1]
  IC50: 18 µM

## O=C(Nc1ccc([N+](=O)[O-])cc1Cl)c1cc(Cl)ccc1O [NICLOSAMIDE]
MDA-MB-231 [2]
  TGI: Active
MDA-MB-231 [3]
  TGI: Active
MDA-MB-231 [4]
  Activity: Dose-dependent effect
MDA-MB-231 [5]
  Activity: Active
[6]
  Activity: Active
[7]
  inhibition: Active
[8]
  inhibition: Active
[9]; water, read-out: solubility
  solubility: 0.23 µg/mL (≈ 0.703 µM)
[10]
  inhibition: Active
MDA-MB-231 [11]
  Activity: Active
MDA-MB-231 [12]
  Activity: Active
MDA-MB-231 [13]
  Activity: Active
PANC-1
  IC50: 1.73 µM
[14]
  inhibition: Active
ASPC1
  IC50: 1.47 µM
MCF7
  IC50: 1.06 µM
MDA-MB-231 [1]
  IC50: 0.79 µM

## O=C(Nc1ccc([N+](=O)[O-])cc1Cl)c1cc(Cl)ccc1OC1CCNCC1 [listing 1 of 2 here]
MDA-MB-231 [11]
  Activity: Active
MDA-MB-231 [12]
  Activity: Active
MDA-MB-231 [13]
  Activity: Active

## CN(C)CCOc1ccc(Cl)cc1C(=O)Nc1ccc([N+](=O)[O-])cc1Cl
MCF7
  IC50: > 10 µM
MDA-MB-231 [1]
  IC50: > 10 µM

## NCCCCOc1ccc(Cl)cc1C(=O)Nc1ccc([N+](=O)[O-])cc1Cl
PANC-1
  IC50: > 10 µM
ASPC1
  IC50: 7.4 µM
MCF7
  IC50: 3.7 µM
MDA-MB-231 [1]
  IC50: 2.37 µM

## O=C(Nc1ccc([N+](=O)[O-])cc1Cl)c1cc(Cl)ccc1OCCN1CCNCC1
MCF7
  IC50: 12.4 µM
MDA-MB-231 [1]
  IC50: 8.7 µM

## O=C(Nc1ccc([N+](=O)[O-])cc1Cl)c1cc(Cl)ccc1OCCN1CCCCC1
MCF7
  IC50: > 10 µM
MDA-MB-231 [1]
  IC50: > 10 µM

## NCCOCCOc1ccc(Cl)cc1C(=O)Nc1ccc([N+](=O)[O-])cc1Cl
PANC-1
  IC50: > 10 µM
ASPC1
  IC50: > 10 µM
MCF7
  IC50: 9.37 µM
MDA-MB-231 [1]
  IC50: 5.3 µM

## Cl.O=C(Nc1ccc([N+](=O)[O-])cc1Cl)c1cc(Cl)ccc1OC1CCNCC1
[9]; buffer
  solubility: 248 µg/mL

## O=C(Nc1ccc([N+](=O)[O-])cc1Cl)c1cc(Cl)ccc1OCCF
MCF7
  IC50: > 10 µM
MDA-MB-231 [1]
  IC50: > 10 µM

## NCCOc1ccc(Cl)cc1C(=O)Nc1ccc([N+](=O)[O-])cc1Cl
MDA-MB-231 [15]
  TGI: Active
MDA-MB-231 [16]
  TGI: Active
MDA-MB-231 [4]
  Activity: Dose-dependent effect
MDA-MB-231 [17]
  Activity: Active
MDA-MB-231 [18]
  Activity: Active
MDA-MB-231 [19]
  Activity: Active
MDA-MB-231 [5]
  Activity: Active
[6]
  Activity: Active
  inhibition: Dose-dependent effect
[7]
  inhibition: 62%
[8]
  inhibition: 32%
[10]
  inhibition: Active
MDA-MB-231 [11]
  Activity: Active
MDA-MB-231 [12]
  Activity: Active
MDA-MB-231 [13]
  Activity: Active
PANC-1
  IC50: 1.08 µM
[14]
  inhibition: Active
ASPC1
  IC50: 1.9 µM
MCF7
  IC50: 0.91 µM
MDA-MB-231 [1]
  IC50: 1.64 µM

## CN1CCC(Oc2ccc(Cl)cc2C(=O)Nc2ccc([N+](=O)[O-])cc2Cl)CC1
PANC-1
  IC50: > 10 µM
ASPC1
  IC50: 3.51 µM
MCF7
  IC50: 4.11 µM
MDA-MB-231 [1]
  IC50: 2.69 µM

## NCCCOc1ccc(Cl)cc1C(=O)Nc1ccc([N+](=O)[O-])cc1Cl
PANC-1
  IC50: 3.11 µM
ASPC1
  IC50: 4.2 µM
MCF7
  IC50: 3.11 µM
MDA-MB-231 [1]
  IC50: 2.61 µM

## CN1CCN(CCOc2ccc(Cl)cc2C(=O)Nc2ccc([N+](=O)[O-])cc2Cl)CC1
MCF7
  IC50: > 10 µM
MDA-MB-231 [1]
  IC50: > 10 µM

## NCCCCCOc1ccc(Cl)cc1C(=O)Nc1ccc([N+](=O)[O-])cc1Cl
PANC-1
  IC50: 4.67 µM
ASPC1
  IC50: 2.08 µM
MCF7
  IC50: 3.49 µM
MDA-MB-231 [1]
  IC50: 3.1 µM

## O=C(Nc1ccc([N+](=O)[O-])cc1Cl)c1cc(Cl)ccc1OC1CCNCC1 [listing 2 of 2 here]
PANC-1
  IC50: 0.54 µM
ASPC1
  IC50: 2.76 µM
MCF7
  IC50: 0.25 µM
MDA-MB-231 [1]
  IC50: 0.29 µM

## CS(=O)(=O)Nc1ccc(NC(=O)c2cc(Cl)ccc2OC2CCNCC2)c(Cl)c1
MCF7
  IC50: > 10 µM
MDA-MB-231 [1]
  IC50: > 10 µM
